≈ marks a conversion by molar mass, not a printed value.
Experiments:
[1] = Half life in human liver microsomes; assay type: ADME, microsome
Cynomolgus monkey [2] = assay: In-vivo inhibition of 11beta-HSD1 in cynomolgus monkey abdominal subcutaneous adipose tissue assessed as reduction in cortisol level at 1 mg/kg, po using [2H]-cortisone as substrate after 22 hrs by HPLC analysis relative to control; assay type: functional; details: Macaca fascicularis
Method in brief: (§1)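 Cynomolgus monkeys were dosed orally. Perirenal and abdominal subcutaneous adipose tissue was then taken, and cortisone-to-cortisol conversion was measured ex vivo. Reduction in cortisol is expressed relative to vehicle-treated animals.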

CYP3A4 = CYP3A4 (Homo sapiens, UniProt P08684); assay: Inhibition of recombinant CYP3A4 (unknown origin); assay type: ADME; details: recombinant CYP3A4
[3] = Mean residence time in po dosed cynomolgus monkey; assay type: ADME, organism-based, Macaca fascicularis; details: in vivo
Cynomolgus monkey [4] = assay: In-vivo inhibition of 11beta-HSD1 in cynomolgus monkey perirenal adipose tissue assessed as reduction in cortisol level at 1 mg/kg, po using [2H]-cortisone as substrate after 22 hrs by HPLC analysis relative to control; assay type: functional; details: Macaca fascicularis; method in brief: as §1
CYP2C9 = CYP2C9 (Homo sapiens, UniProt P11712); assay: Inhibition of CYP2C9 (unknown origin); assay type: ADME
[5] = molecular target: T1, Nuclear receptor subfamily 1 group I member 2 (Homo sapiens, UniProt O75469); assay: Inhibition of PXR (unknown origin); assay type: ADME
T1 sequence (O75469 whole entry): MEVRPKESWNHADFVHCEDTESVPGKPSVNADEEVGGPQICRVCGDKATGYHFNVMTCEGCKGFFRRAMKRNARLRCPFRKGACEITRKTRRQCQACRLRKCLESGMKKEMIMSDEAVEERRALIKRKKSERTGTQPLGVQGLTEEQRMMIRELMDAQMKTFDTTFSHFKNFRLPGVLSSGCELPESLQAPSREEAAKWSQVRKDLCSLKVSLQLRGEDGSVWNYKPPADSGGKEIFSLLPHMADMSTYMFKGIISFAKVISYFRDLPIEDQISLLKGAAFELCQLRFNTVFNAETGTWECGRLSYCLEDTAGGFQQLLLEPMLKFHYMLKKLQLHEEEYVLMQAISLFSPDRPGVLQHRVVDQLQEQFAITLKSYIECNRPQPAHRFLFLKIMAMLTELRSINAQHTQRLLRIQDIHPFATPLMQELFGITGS

[6] = Aqueous solubility of the compound; assay type: physicochemical; details: aqueous medium; read-out: solubility
Method in brief: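 Solubility measured in water, with each compound tested as amorphous material.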

[7] = Half life in cynomolgus monkey liver microsomes; assay type: ADME, Macaca fascicularis, microsome
hERG = hERG (Homo sapiens, UniProt Q12809); assay: Inhibition of human ERG at 10 uM by patch clamp assay relative to control
Cytochrome P450 2D6 = Cytochrome P450 2D6 (Homo sapiens, UniProt P10635); assay: Inhibition of CYP2D6 (unknown origin); assay type: ADME
[8] = Mean residence time in iv dosed cynomolgus monkey; assay type: ADME, organism-based, Macaca fascicularis; details: in vivo
[9] = Protein binding in human plasma; assay type: ADME, cell-free; details: read-out: PPB (converted)
[10] = Oral bioavailability in cynomolgus monkey; assay type: ADME, organism-based, Macaca fascicularis; details: in vivo
Cynomolgus monkey [11] = assay: In-vivo inhibition of 11beta-HSD1 in cynomolgus monkey perirenal adipose tissue assessed as reduction in cortisol level at 3 mg/kg, po using [2H]-cortisone as substrate after 22 hrs by HPLC analysis relative to control; assay type: functional; details: Macaca fascicularis; method in brief: as §1
[12] = Half life in rat liver microsomes; assay type: ADME, microsome
[13] = molecular target: T2, 11-beta-hydroxysteroid dehydrogenase type 2 (Homo sapiens, UniProt P80365); assay: Inhibition of 11beta-HSD2 (unknown origin)
T2 sequence (P80365 whole entry): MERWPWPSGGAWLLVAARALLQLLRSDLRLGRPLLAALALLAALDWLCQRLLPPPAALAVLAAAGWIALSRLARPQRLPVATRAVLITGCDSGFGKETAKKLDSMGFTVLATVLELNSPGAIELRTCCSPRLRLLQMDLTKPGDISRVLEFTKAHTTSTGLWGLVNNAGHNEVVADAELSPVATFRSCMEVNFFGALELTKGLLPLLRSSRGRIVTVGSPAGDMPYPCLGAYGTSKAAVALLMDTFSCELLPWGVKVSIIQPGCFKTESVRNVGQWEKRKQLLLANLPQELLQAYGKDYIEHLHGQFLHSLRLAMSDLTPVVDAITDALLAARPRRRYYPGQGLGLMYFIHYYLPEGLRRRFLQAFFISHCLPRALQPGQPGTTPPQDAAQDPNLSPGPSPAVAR

[14] = Clearance in iv dosed cynomolgus monkey; assay type: ADME, organism-based, Macaca fascicularis; details: in vivo
Cynomolgus monkey [15] = assay: Dose normalized AUC in iv dosed cynomolgus monkey; assay type: ADME, organism-based, Macaca fascicularis; details: in vivo
[16] = molecular target: Voltage-gated inwardly rectifying potassium channel KCNH2 (Homo sapiens, UniProt Q12809); assay: Inhibition of human ERG
[17] = molecular target: T3, 17-beta-hydroxysteroid dehydrogenase type 1 (Homo sapiens, UniProt P14061); assay: Inhibition of 17beta-HSD1 (unknown origin)
T3 sequence (P14061 whole entry): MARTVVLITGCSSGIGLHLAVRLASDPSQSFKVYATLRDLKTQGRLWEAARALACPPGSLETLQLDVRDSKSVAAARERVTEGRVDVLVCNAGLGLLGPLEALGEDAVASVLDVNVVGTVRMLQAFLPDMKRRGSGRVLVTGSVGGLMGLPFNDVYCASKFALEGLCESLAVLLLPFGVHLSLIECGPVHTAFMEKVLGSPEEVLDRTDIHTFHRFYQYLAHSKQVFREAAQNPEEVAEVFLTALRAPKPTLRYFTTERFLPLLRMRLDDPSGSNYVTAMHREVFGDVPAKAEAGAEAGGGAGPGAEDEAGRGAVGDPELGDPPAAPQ

[18] = Partition coefficient, log P of the compound; assay type: physicochemical; details: octanol/water
[19] = Volume of distribution at steady state in iv dosed cynomolgus monkey; assay type: ADME, organism-based, Macaca fascicularis; details: in vivo, read-out: Vdss
Cynomolgus monkey [20] = assay: In-vivo inhibition of 11beta-HSD1 in cynomolgus monkey abdominal subcutaneous adipose tissue assessed as reduction in cortisol level at 3 mg/kg, po using [2H]-cortisone as substrate after 22 hrs by HPLC analysis relative to control; assay type: functional; details: Macaca fascicularis; method in brief: as §1
[21] = molecular target: T4, 3 beta-hydroxysteroid dehydrogenase/Delta 5-->4-isomerase type 2 (Homo sapiens, UniProt P26439); assay: Inhibition of 3beta-HSD2 (unknown origin)
T4 sequence (P26439 whole entry): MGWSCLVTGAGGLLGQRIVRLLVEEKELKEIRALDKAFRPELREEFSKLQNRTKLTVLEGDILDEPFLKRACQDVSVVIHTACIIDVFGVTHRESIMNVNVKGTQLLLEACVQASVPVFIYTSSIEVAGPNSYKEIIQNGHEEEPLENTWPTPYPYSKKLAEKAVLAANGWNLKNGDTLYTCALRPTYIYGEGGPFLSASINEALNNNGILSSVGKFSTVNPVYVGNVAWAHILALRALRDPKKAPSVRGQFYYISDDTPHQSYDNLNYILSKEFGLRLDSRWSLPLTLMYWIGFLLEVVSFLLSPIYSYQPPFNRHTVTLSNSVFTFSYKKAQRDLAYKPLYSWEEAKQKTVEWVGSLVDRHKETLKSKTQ

Chain of CYP2C9 (P11712 whole entry): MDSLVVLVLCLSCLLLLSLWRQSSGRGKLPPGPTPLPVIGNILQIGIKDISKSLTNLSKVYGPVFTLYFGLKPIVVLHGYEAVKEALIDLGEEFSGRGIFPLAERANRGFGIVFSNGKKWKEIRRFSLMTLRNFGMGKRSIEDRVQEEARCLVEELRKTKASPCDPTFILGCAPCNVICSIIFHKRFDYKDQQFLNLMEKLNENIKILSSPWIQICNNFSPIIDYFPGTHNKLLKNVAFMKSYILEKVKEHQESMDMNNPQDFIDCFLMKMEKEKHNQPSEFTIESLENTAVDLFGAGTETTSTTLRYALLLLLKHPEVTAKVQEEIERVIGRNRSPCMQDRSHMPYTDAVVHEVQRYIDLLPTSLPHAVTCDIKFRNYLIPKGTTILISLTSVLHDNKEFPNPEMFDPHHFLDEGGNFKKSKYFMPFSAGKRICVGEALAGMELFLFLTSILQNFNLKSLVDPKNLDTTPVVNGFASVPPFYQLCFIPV
Chain of Voltage-gated inwardly rectifying potassium channel KCNH2 (Q12809 whole entry): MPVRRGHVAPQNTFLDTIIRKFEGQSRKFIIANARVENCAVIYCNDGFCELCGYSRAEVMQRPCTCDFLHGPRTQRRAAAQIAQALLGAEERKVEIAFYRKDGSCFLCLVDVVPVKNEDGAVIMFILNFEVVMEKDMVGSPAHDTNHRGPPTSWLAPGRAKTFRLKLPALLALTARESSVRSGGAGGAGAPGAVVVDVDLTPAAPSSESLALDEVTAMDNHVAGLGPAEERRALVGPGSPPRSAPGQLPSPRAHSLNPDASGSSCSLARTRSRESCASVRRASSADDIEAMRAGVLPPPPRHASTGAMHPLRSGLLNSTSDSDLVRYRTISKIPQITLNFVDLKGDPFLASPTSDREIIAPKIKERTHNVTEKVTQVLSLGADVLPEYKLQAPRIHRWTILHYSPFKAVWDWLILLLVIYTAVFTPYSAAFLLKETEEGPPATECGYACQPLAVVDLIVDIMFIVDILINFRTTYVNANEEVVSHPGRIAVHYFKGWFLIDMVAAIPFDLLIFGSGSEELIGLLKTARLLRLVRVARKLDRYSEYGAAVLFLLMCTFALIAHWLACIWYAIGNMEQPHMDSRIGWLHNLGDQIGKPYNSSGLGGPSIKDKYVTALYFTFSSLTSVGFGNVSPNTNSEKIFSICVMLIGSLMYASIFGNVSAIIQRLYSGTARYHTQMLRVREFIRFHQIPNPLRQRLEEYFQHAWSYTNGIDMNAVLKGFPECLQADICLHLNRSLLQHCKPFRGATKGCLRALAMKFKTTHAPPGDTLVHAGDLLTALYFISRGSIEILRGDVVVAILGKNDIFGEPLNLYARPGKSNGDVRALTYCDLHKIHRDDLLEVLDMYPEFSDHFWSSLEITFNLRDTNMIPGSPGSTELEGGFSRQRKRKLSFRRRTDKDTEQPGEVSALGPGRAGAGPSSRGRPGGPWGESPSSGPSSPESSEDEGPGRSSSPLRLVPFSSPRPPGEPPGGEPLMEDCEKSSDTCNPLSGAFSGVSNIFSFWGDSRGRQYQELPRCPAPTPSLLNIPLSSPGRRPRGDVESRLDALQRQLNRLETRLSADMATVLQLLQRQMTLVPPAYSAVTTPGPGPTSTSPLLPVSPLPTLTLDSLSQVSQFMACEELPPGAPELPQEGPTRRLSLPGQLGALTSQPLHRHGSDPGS
Chain of hERG (Q12809 whole entry): as above
Chain of Cytochrome P450 2D6 (P10635 whole entry): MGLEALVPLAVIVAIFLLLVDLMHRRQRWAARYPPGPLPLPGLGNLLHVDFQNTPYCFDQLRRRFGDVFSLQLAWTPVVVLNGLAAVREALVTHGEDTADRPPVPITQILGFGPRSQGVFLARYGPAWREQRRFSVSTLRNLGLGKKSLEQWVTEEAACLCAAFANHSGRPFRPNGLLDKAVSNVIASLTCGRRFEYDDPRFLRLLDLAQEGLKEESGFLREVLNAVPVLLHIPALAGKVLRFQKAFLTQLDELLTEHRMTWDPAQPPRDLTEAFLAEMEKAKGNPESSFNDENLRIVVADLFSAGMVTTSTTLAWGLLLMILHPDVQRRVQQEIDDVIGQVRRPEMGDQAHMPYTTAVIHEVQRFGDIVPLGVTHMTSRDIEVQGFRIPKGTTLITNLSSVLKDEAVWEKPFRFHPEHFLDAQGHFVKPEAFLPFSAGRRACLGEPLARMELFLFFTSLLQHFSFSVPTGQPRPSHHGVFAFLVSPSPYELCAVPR
Chain of CYP3A4 (P08684 whole entry): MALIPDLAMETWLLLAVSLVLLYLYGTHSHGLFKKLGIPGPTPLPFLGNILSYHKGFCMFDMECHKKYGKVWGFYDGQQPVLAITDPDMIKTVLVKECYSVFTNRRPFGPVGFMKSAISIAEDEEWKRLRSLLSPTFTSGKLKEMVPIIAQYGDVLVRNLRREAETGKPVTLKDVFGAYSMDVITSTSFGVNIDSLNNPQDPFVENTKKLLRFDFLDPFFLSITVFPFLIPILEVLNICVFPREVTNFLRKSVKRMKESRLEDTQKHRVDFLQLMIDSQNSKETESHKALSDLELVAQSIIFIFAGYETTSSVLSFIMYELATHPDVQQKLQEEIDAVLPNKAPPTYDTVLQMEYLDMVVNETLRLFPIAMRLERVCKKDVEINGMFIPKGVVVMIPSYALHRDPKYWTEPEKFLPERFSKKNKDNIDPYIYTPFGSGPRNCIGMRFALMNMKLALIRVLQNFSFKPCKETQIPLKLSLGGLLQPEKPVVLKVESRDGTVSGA

half-life [1]: > 1.5 h | IC50 (CYP3A4): > 50 µM | MRT [3]: 8.7 h | IC50 (CYP2C9): > 50 µM | EC50 [5]: > 10 µM | solubility [6]: 0.22 mg/mL (≈ 478 µM) | half-life [7]: > 1.5 h | IC50 (Cytochrome P450 2D6): > 50 µM | MRT [8]: 5.5 h | fraction unbound [9]: 0.084 | bioavailability [10]: 54% | half-life [12]: > 1.5 h | IC50 [13]: > 10 µM | clearance [14]: 0.45 L/h/kg | AUC/dose (Cynomolgus monkey [15]): 2500 nM·h | IC50 [17]: > 10 µM | logP [18]: 2.6 | Vd [19]: 2.5 L/kg | IC50 [21]: > 10 µM
Compound: C[C@@H](c1ccc(-c2ccn(C)c(=O)c2)cc1)N1CC[C@](CC(C)(C)O)(c2ccccc2)OC1=O
inhibition in vivo at 1 mg/kg (Cynomolgus monkey [2]): 67% | inhibition in vivo at 1 mg/kg (Cynomolgus monkey [4]): 67% | inhibition at 10 µM (hERG): < 10% | inhibition in vivo at 3 mg/kg (Cynomolgus monkey [11]): 90% | IC50 [16]: > 100 µM | inhibition in vivo at 3 mg/kg (Cynomolgus monkey [20]): 95%

Reference: ChEMBL document CHEMBL4033714, “Discovery of BI 135585, an in vivo efficacious oxazinanone-based 11β hydroxysteroid dehydrogenase type 1 inhibitor” (Bioorg Med Chem, 2017)
